In the library only some 2.3% were active in any assay of this set; here they are far more common.
TRPC6 inh: blocks the mouse TRPC6 cation channel. AID 2553. Q61143. HEK293-TRPC6, membrane potential dye, ACh-evoked depolarization; stronger effect = lower value. B-score at 10 µM. 1.1% of 310,000 active;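 active = B-score under library mean minus 3 SD, initial fluorescence not abnormally high, positive integrated signal ratio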;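 note: B-score derived from integrated fluorescence ratio over the kinetic read; more negative B-score means stronger inhibition of depolarization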
Target sequence (Q61143 whole entry, looked up): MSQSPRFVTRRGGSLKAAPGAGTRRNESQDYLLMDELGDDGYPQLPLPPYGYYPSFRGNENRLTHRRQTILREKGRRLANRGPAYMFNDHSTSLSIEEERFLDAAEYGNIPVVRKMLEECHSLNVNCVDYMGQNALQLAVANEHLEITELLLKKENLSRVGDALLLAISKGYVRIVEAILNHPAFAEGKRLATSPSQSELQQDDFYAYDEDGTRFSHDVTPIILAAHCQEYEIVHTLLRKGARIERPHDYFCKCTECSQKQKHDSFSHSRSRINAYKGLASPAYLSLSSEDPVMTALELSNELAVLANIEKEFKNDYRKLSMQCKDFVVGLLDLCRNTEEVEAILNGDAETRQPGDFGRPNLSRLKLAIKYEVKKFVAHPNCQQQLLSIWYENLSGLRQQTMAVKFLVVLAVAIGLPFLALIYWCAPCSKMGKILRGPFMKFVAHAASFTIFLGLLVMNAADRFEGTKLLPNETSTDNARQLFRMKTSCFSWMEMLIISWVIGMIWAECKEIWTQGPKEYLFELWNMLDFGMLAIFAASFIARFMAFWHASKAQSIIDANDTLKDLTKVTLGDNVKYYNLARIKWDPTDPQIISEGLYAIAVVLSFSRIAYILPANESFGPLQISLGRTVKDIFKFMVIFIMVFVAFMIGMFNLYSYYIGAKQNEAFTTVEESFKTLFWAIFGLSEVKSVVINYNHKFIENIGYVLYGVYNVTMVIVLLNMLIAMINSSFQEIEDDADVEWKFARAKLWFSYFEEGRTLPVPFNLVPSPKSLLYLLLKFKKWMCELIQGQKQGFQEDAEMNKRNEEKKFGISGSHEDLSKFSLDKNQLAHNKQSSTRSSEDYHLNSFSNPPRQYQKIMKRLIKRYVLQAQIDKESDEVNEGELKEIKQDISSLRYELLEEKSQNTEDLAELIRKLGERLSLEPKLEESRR
TRPC4 PAM: allosterically enhances the mouse TRPC4 cation channel. Q9QUQ5. HEK293 TRPC4beta/mu-opioid, DAMGO EC20, Fluo-4 Ca2+ flux; stronger effect = higher value. B-score at 10 µM. 0.42% of 310,000 active;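 active = B-score of calcium response area above 5 SD of library B-scores, with initial fluorescence ratio within 5 SD of library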
TRPC4 block: blocks the mouse TRPC4 cation channel; HEK293 TRPC4beta/mu-opioid, DAMGO-evoked Fluo4 calcium flux; stronger effect = lower value; B-score at 10 µM; 0.39% of 300,000 active;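 active = B-score over 3 SD under the library average, no early fluorescence shift, positive overall ratio signal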
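Test system – stable TRPC4beta/mu-opioid receptor HEK293 cells · Probe or stimulus – DAMGO, a submaximal dose followed by a maximal one · Dosing – one concentration per compound · Signal – Fluo4 calcium fluorescence by kinetic imaging, 5 s 1 Hz baseline · Evaluation – per-well B score of integrated baseline-normalized Fluo4 ratio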
TRPC6 act: activates the mouse TRPC6 cation channel; Q61143; HEK293-TRPC6 membrane potential dye fluorescence; stronger effect = higher value; B-score at 10 µM; 0.13% of 310,000 active; AID 2550;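 active = B-score of the integrated fluorescence ratio above library mean plus 3 SD, and starting fluorescence ratio within library mean plus 5 SD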;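 note: higher score means more depolarization so channel activation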
TRPC4 act: activators of mouse TRPC4 channel. Q9QUQ5. HEK293 TRPC4beta/mu-opioid, Fluo4 calcium fluorescence; stronger effect = higher value. 0.49% of 310,000 active. AID 2237. B-score at 10 µM;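 active = B-score above 5 SD of library B-scores, and initial fluorescence ratio not above library mean plus 5 SD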;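 note: positive B-score marks a calcium rise read as TRPC4 activation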
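Test system: HEK293 cells stably co-expressing mouse TRPC4beta and mu-opioid receptor | Schedule: Fluo4 dye loading 45 min at room temperature, 110 s recording | Measured by: Kinetic Fluo4 calcium fluorescence, 5 s baseline at 1 Hz | Evaluation: B score of integrated ratio | Controls: Buffer (low) and maximal DAMGO (high)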
TRPC4 sel inh 2: second check of whether TRPC6 inhibitors also affect mouse TRPC4; shares compounds with TRPC6 inh; HEK293 TRPC4/MOR, membrane potential dye fluorescence; channel activated by saturating DAMGO dose; inhibition, % at 10 µM; 42% of 920 active; AID 2776;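 active = compounds whose fluorescence signal differed from control wells by over 3 SD, either direction, in both duplicate plates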
TRPC4 spec: mouse TRPC4 off-target activity of TRPC6 inhibitors; shares compounds with TRPC6 inh; HEK293 TRPC4/mu-opioid, membrane potential fluorescence; 61% of 920 active; activity change, negative = inhibition, % at 10 µM;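 active = rise or fall in signal beyond 3 SD of buffer-only wells in both replicate plates, either sign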;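 note: integrated kinetic ratio of fluorescence range over baseline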
HEK293 MPD ctr 2-1: parental HEK293 nonspecific activity of TRPC6 inhibitors, second screen | shares compounds with TRPC6 inh | parental HEK293 membrane potential dye fluorescence; maximal acetylcholine challenge after compound addition | signal change vs control, % at 10 µM | 31% of 920 active | AID 2779;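 active = membrane potential signal moving either way by over 3 SD of the maximum-effect control, in both duplicate plates, meaning non-specific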
HEK293 MPD ctr-1: checks TRPC6 inhibitor effects in parental HEK293 cells | membrane potential signal change, % at 10 µM | shares compounds with TRPC6 inh | parental HEK293 membrane potential dye fluorescence | 60% of 920 active;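 active = membrane potential signal shifting up or down by more than 3 SD of buffer-only wells, on both duplicate plates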
HEK293 MPD ctr-2: checks TRPC6 modulator effects in parental HEK293 cells | membrane potential signal change, % at 10 µM | membrane potential dye fluorescence | shares compounds with TRPC6 inh | 51% of 2,400 active;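 active = membrane potential signal moves up or down beyond 5 SD from buffer-only wells, on both duplicate plates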
HEK293 MPD ctr 2-2: parental HEK293 nonspecific activity of TRPC6 modulators, second screen | inhibition, % at 10 µM | AID 488926 | shares compounds with TRPC6 inh | 14% of 2,400 active | membrane potential dye fluorescence; after compound, maximal acetylcholine stimulation;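 active = membrane potential signal drops by more than 5 SD from the mean control signal, in both duplicate plates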
TRPC4 ctr mod: tests whether TRPC6 modulators also affect mouse TRPC4; shares compounds with TRPC6 inh; HEK293 TRPC4/mu-opioid, membrane potential fluorescence; percent change from control (negative = decrease, positive = increase), % at 10 µM; 69% of 2,400 active; AID 488927;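 active = membrane potential signal moved up or down beyond 5 SD of buffer control wells, in both duplicate plates, actives on both sides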
TRPC4 ctr inh 2: second selectivity test of TRPC6 modulators against mouse TRPC4 | shares compounds with TRPC6 inh | HEK293 TRPC4/mu-opioid, membrane potential dye fluorescence; stimulated with maximal-effect DAMGO | inhibition, % at 10 µM | 55% of 2,400 active | AID 488928;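 active = drop in membrane potential signal beyond 5 SD of the control wells in both duplicate plates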;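 note: TRPC4 counter screen for TRPC6 hits run under conditions tuned for TRPC6 not TRPC4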
TRPC6 inh conf: mouse TRPC6 inhibitor confirmation; 43% of 3,300 active; HEK293-TRPC6, membrane potential dye, ACh-evoked depolarization; AID 488960; shares compounds with TRPC6 inh; inhibition, % at 10 µM;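 active = fluorescence ratio falls more than 5 SD below the full-stimulation control mean, in both duplicate runs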;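 note: integrated fluorescence ratio of peak minus minimum over baseline after agonist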
TRPC6 act confirm: mouse TRPC6 activator confirmation. activation, % at 10 µM. shares compounds with TRPC6 inh. 11% of 2,800 active. HEK293-TRPC6 membrane potential dye fluorescence, FDSS;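 active = ratio signal rise beyond 5 SD above unstimulated control wells' mean, seen in both duplicate runs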
Numbers stand for hits; i = inactive; nt = no result shown; + = active, no number.

SMILES	TRPC6 inh	TRPC4 PAM	TRPC4 block	TRPC6 act	TRPC4 act	HEK293 MPD ctr-2	HEK293 MPD ctr 2-2	TRPC4 ctr mod	TRPC4 ctr inh 2	TRPC6 inh conf	TRPC6 act confirm	others
CCc1ccc(S(=O)(=O)/N=C2\C=C(Nc3ccc(C(=O)O)cc3)C(=O)c3ccccc32)cc1	-6.9	i	i	i	i	-120%	i	-26%	68%	36%	i
O=[N+]([O-])c1ccc(S(=O)(=O)Nc2nnc(C3CCCCC3)s2)cc1	i	i	i	i	i	nt	nt	nt	nt	nt	nt
CCN(CC)C(=O)CSc1nc2c(sc(=S)n2Cc2ccco2)c(=O)n1-c1ccccc1	i	i	i	i	i	nt	nt	nt	nt	nt	nt
Nc1ccc(Br)c2c1C(=O)c1ccccc1C2=O	i	i	i	i	i	nt	nt	nt	nt	nt	nt
CCc1ccc(-c2cc(C)no2)cc1S(=O)(=O)N1CCN(C(=O)c2ccco2)CC1	i	i	i	i	i	nt	nt	nt	nt	nt	nt
COc1ccc(-c2cc(=O)oc3c(C)c(OCC(=O)NCCCn4ccnc4)ccc23)cc1	i	i	i	i	i	nt	nt	nt	nt	nt	nt
CN1CCN(/N=C/c2ccc(-c3ccc([N+](=O)[O-])cc3Cl)o2)CC1	i	i	i	12.9	i	259.5%	i	39.0%	i	i	91.5%
CCNC(=O)n1nccc1C(C)Oc1cccc(C(F)(F)F)c1 (stereo not given)	i	i	i	i	i	nt	nt	nt	nt	nt	nt
COc1cc(OC)c2c(C)cc(=O)oc2c1C(CCN1CCOCC1)c1ccc(N(C)C)cc1 (stereo not given)	-5.3	i	i	i	i	-141%	i	-28%	52%	42%	i
Cc1c(OC(C)C(=O)N2C[C@H]3C[C@@H](C2)c2cccc(=O)n2C3)ccc2c3c(c(=O)oc12)CCC3 (stereo not given in full)	-5	i	i	i	i	96%	i	12%	i	i	nt
O=C(c1cccc(NC2=NC3CS(=O)(=O)CC3S2)c1)N1CCN(c2cccc(Cl)c2)CC1 (stereo not given)	i	i	i	i	i	nt	nt	nt	nt	nt	nt
N#Cc1nc(Cc2cccc3ccccc23)oc1NCCN1CCCCC1	-5.2	i	i	i	i	106%	i	10%	63%	i	nt
CN1CCCCc2c1nc1ccccc1c2N (tested in a mixture with another compound)	-8.6	i	-7	i	i	nt	nt	nt	nt	87%	i	TRPC4 sel inh 2=4.5%;TRPC4 spec=-19%;HEK293 MPD ctr 2-1=i;HEK293 MPD ctr-1=-252%
C/C(=N/NC(=O)CNC(=O)COc1ccccc1)c1ccco1	i	i	i	i	i	nt	nt	nt	nt	nt	nt
CN(C)c1ccc(/C=C/C(=O)c2c(O)c3ccccc3oc2=O)cc1	i	i	i	131	102	+	+	492%	144%	nt	944%
Cc1ccc(C(=O)N/C(=C\c2cn(C)c3ccccc23)C(=O)OCCN(C)C)cc1	-7.5	i	i	i	i	nt	nt	nt	nt	i	i	TRPC4 sel inh 2=57%;TRPC4 spec=-15%;HEK293 MPD ctr 2-1=i;HEK293 MPD ctr-1=-280%
CCN(C(=O)COC(=O)c1cc2c(s1)CCCCC2)C1CCS(=O)(=O)C1 (stereo not given)	i	i	i	i	i	nt	nt	nt	nt	nt	nt

From PubChem
